Screens (PubChem)
Hits are enriched below; roughly 1.9% of the tested compounds scored in any of these assays.
IMP-1 inh – IMP-1 metallo-beta-lactamase inhibitors, primary screen, biochemical, epi-absorbance readout, Pseudomonas aeruginosa enzyme. actives 0.45% (n = 290,000). metallo-beta-lactamase IMP-1 (Pseudomonas aeruginosa). purified IMP-1, nitrocefin hydrolysis, epi-absorbance fluorescence. inhibition, % at 5.6 µM;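 active means inhibition above the mean plus 3 SD of all compounds in the same screening run, cut at about 4.5% in these data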
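Assay system: purified IMP-1; Quantity: IMP-1 0.2 nM before substrate addition; Medium: HEPES buffer pH 7.1 with ZnSO4 and Brij 35; Incubation: 15 min enzyme–compound preincubation, then 25 min nitrocefin reaction, 25 °C; Signal: fluorescence quenching readout, ex 480/em 530 nm; Controls: DMSO with and without IMP-1; Repeats: singlicate testing.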
VIM-2 inh – VIM-2 metallo-beta-lactamase inhibitors, primary screen, biochemical, epi-absorbance readout, Pseudomonas aeruginosa enzyme | purified VIM-2, nitrocefin hydrolysis, epi-absorbance fluorescence | inhibition, % at 5.6 µM | actives 0.89% (n = 290,000) | AID 1527, 2009;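 active means inhibition above the mean of all tested compounds plus 3 SD, cutoff set per screening run, cut at about 7.5% in these data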;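 further: red hydrolysis product quenches plate fluorescence so inhibitors raise well fluorescence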
core dimer inh – inhibitors of HCV core protein dimerization, primary screen, biochemical, TR-FRET, high-throughput; actives 0.33% (n = 300,000); inhibition, % at 5 µM; TR-FRET GST/Flag-core106 dimerization, 1536-well; AID 1899, 2009;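 active means inhibition above the mean of all tested compounds plus 3 SD, set per screening campaign, cut at about 45% in these data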
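Assay system: GST-tagged and Flag-tagged HCV core protein residues 1-106 / Times: compound-protein-antibody incubation 4 h at 22.5 °C / Signal: time-resolved FRET, ex 340 nm, em 617 and 671 nm / Evaluation: % inhibition based on acceptor/donor emission ratio / Benchmarks: wells lacking GST-core106 and wells with excess unlabelled core106 / Repeats: singlicate, one well per compound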
NadD inh – inhibitors of S. aureus NadD, primary screen, biochemical, colorimetric, uHTS; Nicotinate-nucleotide adenylyltransferase NadD (Staphylococcus aureus N315); purified NadD enzyme, colorimetric absorbance read-out; inhibition, % at 20 µM; actives 0.78% (n = 360,000); AID 602399, 2012; in the data active means inhibition above about 26%
NadD conf – inhibitors of S. aureus NadD, confirmation, biochemical, colorimetric, single concentration; purified S. aureus NadD, colorimetric enzyme assay; inhibition, % at 20 µM; shares compounds with NadD inh; actives 13% (n = 2,000); in the data active means inhibition mostly above about 42%, no sharp cut-off; inactive means mostly below about 42%
Each line names hits and unclear results; the compound was inactive in the other large screens (follow-up assays come after a bar, where shown).

N#CCC(=O)N/N=C/c1ccc(N2N=C(c3ccccc3)CC2c2ccccc2)cc1 (stereo not drawn)	NadD inh 48.7 | NadD conf inactive
CCCOc1ccc(F)cc1-c1cc(C(=O)NCCOC)[nH]n1	none (no result: IMP-1 inh, VIM-2 inh, core dimer inh)
CC(C)NC(=S)NNc1nc2ccccc2s1	none
CCOC(=O)C1=C(C)N(C[C@@H]2CC[C@@H](Cc3ccc(-c4ccccc4)cc3)O2)C(=O)NC1c1ccc(SCc2ccco2)c([N+](=O)[O-])c1 (stereo partly drawn)	NadD inh 58.5 (no result: IMP-1 inh, VIM-2 inh, core dimer inh) | NadD conf inactive
CC(C)C[C@@H](CNCC(=O)[C@H](CC(=O)O)NC(=O)c1[nH]cnc1C(=O)N[C@H](CN)CC(C)C)NC(=O)c1nc[nH]c1C(=O)N[C@@H](Cc1ccccc1)C(=O)O	NadD inh 34.6 (no result: IMP-1 inh, VIM-2 inh, core dimer inh) | NadD conf 52.2
O=C(NNC(=O)c1ccccc1[N+](=O)[O-])c1ccc(NS(=O)(=O)c2cccs2)cc1	none
COc1ccccc1-n1c(SCC(=O)c2ccc(O)cc2O)nc2cc([N+](=O)[O-])ccc21	NadD inh 49 | NadD conf inactive
NC(=O)COC(=O)c1cc(=O)[nH]c2ccc(S(=O)(=O)Nc3ccc(F)cc3)cc12	none
CCn1ccnc1CN(C)Cc1c(C(=O)N2CCCCCCC2)nc2ccc(Cl)cn12	none
COc1ccc(/C=N/NC(=O)c2ccn[nH]2)cc1COc1ccc([N+](=O)[O-])c(C)c1	NadD inh 30.9 | NadD conf inactive
Clc1ccc(-c2nnc3sc(-c4ccc(Br)o4)nn23)cc1	none
Cn1cnnc1Sc1cc(N2CCN(S(=O)(=O)c3ccc(Cl)c(Cl)c3)CC2)ccc1[N+](=O)[O-]	NadD inh 42.1 | NadD conf inactive
Cc1nc(S/C(=C\c2ccc(OCc3ccccc3Cl)cc2)C(=O)O)n[nH]1	NadD inh 63.0 | NadD conf inactive
COc1cc(OC)cc(-c2c(-c3cccs3)c3cc(-c4ccc(SC)cc4)ccc3n2C)c1	none (no result: IMP-1 inh, VIM-2 inh, core dimer inh)
C=CCOC(=O)c1ccccc1C(=O)OCC1CO1 (stereo not drawn)	none (no result: IMP-1 inh, VIM-2 inh, core dimer inh)
O=c1[nH]c2ccc(Cl)cc2c(-c2ccccc2)c1SC(=S)N1CCOCC1	NadD inh 40.3 | NadD conf inactive
CC(C)(C)c1ccc(C2CC2C(=O)N/N=C\c2cc3ccccc3nc2Cl)cc1 (stereo not drawn)	NadD inh 36 | NadD conf inactive
Cc1cc(C)c2nc(N3C(=O)C(O)=C(C(=O)c4ccco4)C3c3ccco3)sc2c1 (stereo not drawn)	NadD inh 39 | NadD conf inactive
NS(=O)(=O)c1cnccc1Nc1cccc(F)c1	none (no result: IMP-1 inh, VIM-2 inh)
C=C(C)[C@@H]1CCC2(C(=O)O)CC[C@]3(C)[C@H](CC[C@@H]4[C@@]5(C)CCC(=O)C(C)(C)[C@@H]5CC[C@]43C)[C@@H]12 (stereo partly drawn)	NadD inh 48.0 | NadD conf inactive
COc1cc(OC)cc(-c2c(-c3cccs3)c3cc(-c4ccc(OCc5ccccc5)cc4)ccc3n2C)c1	NadD inh 46.3 (no result: IMP-1 inh, VIM-2 inh, core dimer inh) | NadD conf inactive
FC(F)(F)c1cc(Cl)c2nc(-c3ccco3)c(Cc3ccccc3C(F)(F)F)n2c1	NadD inh 43 (no result: IMP-1 inh, VIM-2 inh, core dimer inh) | NadD conf inactive
CCCNC(=O)c1ccc(N2CCC3(CC2)CC(c2cccc(Br)c2)=NO3)c(NC(=O)c2cccc(C)c2)c1	none (no result: IMP-1 inh, VIM-2 inh)
CCN(Cc1ccccc1)S(=O)(=O)c1ccc(C(=O)Nc2nnc(-c3ccccc3OC)o2)cc1	NadD inh 54 | NadD conf 26
Cc1sc(NC(=O)Cc2ccc3c(c2)OCO3)nc1-c1ccc2c(c1)CCN2C(=O)c1ccc(F)cc1	NadD inh 35 | NadD conf inactive
COc1ccc(CC(=O)OCC(=O)Nc2cccc(C(C)=O)c2)cc1OC	none (no result: IMP-1 inh, VIM-2 inh, core dimer inh)
CCOc1c(Cl)cc(CNc2ccc(N3CCCC3)cc2)cc1OC	NadD inh 32.7 (no result: core dimer inh) | NadD conf inactive
CCCN1CCN(CCCNC(=O)Cn2nc(-c3ccc(Cl)cc3)ccc2=O)CC1	none
Cc1ccc(Nc2n[nH]c(=S)s2)c(C)c1	none (no result: IMP-1 inh, VIM-2 inh, core dimer inh)
Cc1cccc(N2CCN(c3ccc4cc(S(=O)(=O)N5CCCCC5)ccc4n3)CC2C)c1 (stereo not drawn)	none
CCN1/C(=C\c2ccc3cc(C)ccc3[n+]2CC)Sc2cc(C)c(C)cc21	none (no result: core dimer inh)
Cc1ccc(S(=O)(=O)NN=Cc2ccco2)cc1	none (no result: IMP-1 inh, VIM-2 inh, core dimer inh)
COc1ccc(NC(=O)CSC2=C(C#N)C(c3ccco3)C(C(=O)Nc3nc4ccccc4s3)=C(C)N2)cc1 (stereo not drawn)	core dimer inh 47.7, NadD inh 37.9 | NadD conf inactive
O=C1[C@H](CC[C@H](O)c2ccc(F)cc2)[C@@H](c2ccc(O)cc2)N1c1ccc(F)cc1	none (no result: NadD inh)
CCc1ccc(NC(=O)c2cnc(N3CCN(c4ccccn4)CC3)c3ccccc23)cc1	none
COc1ccccc1/C=N/NC(=O)c1ccc(CN2C(=O)c3cccc4cccc2c34)cc1	NadD inh 35 | NadD conf inactive
Cc1onc(-c2ccccc2)c1C(=O)Nc1sc2c(c1C#N)CCC2	none
Cc1cc(NC(=O)CCC(=O)N(Cc2ccco2)C2(C(=O)NC3CCCCC3)CCCCC2)no1	none
Cc1ccc(C(C)C)c(OCc2ccc(C(=O)N/N=C/c3ccc(C(=O)O)cc3)cc2)c1	NadD inh 30 | NadD conf inactive
CCOC(=O)c1cccnc1NC(=O)c1ccccc1	none
CC1CCc2c(sc(NC(=O)Cn3nc(C(=O)O)c4ccccc4c3=O)c2C#N)C1 (stereo not drawn)	NadD inh 39 | NadD conf inactive
N=C1S/C(=C\c2cccc3ccccc23)C(=O)N1c1ccc(F)cc1	NadD inh 33.3 | NadD conf inactive
CC(C)c1ccc(NC(=S)N2CCN(S(=O)(=O)c3ccccc3)CC2)cc1	none
CCOC(=O)/C=c1\s/c(=C\c2ccc3cc(OC)ccc3c2)c(=O)n1CC(=O)NCc1ccc2c(c1)OCO2	NadD inh 33 | NadD conf inactive
Cc1ccc(OCc2ccc(C(=O)Nc3nc4ccccc4n3Cc3ccccc3)o2)c([N+](=O)[O-])c1	NadD inh 34.0 | NadD conf inactive
N#CCCN(CCC#N)S(=O)(=O)c1ccc(C(=O)Nc2nc(-c3ccccc3)c(C(=O)c3ccccc3)s2)cc1	NadD inh 35.7 | NadD conf inactive
Cc1cccc(/C=N/NC(=O)c2cc(-c3cccnc3)nc3c2c(C)nn3-c2ccccc2)c1	NadD inh 36.5 | NadD conf inactive
COc1cc(OC)cc(-c2c(C#Cc3ccsc3)c3cc(-c4cccc5[nH]cc(C=O)c45)ccc3n2C)c1	NadD inh 45.8 (no result: IMP-1 inh, VIM-2 inh, core dimer inh) | NadD conf inactive
